Source: PubChem BioAssay
An excerpt weighted towards active compounds, which were near 6.4% of everything screened.
H69AR growth 86K – proliferation blockers of H69AR lung cancer cells, primary screen, cell-based, human, 86K library; H69AR lung tumor viability, ATP luminescence, 72 h; stronger effect = lower value; viability, % at 10 µM; hit rate 6% among 85,000; AID 598, 2007;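 active means viability at or below 40%; inactive means viability above 40%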;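 further: multidrug resistant small cell line overexpressing MRP-1 efflux transporter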
Fibroblast inh – antiproliferative effect on LL 47 fibroblasts – human, LL 47 cells, CellTiter-Glo luminescence, primary screen; LL 47 human lung fibroblast viability, ATP luminescence; stronger effect = lower value; viability, % at 10 µM; hit rate 1.1% among 85,000; AID 719, 2007;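 active means viability at or below 50% in the single dose screen; inactive means viability above 50%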;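 further: compound exposure lasted 72 h before the ATP readout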
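test system = LL 47 human lung fibroblasts | amount = 1,150 fibroblasts seeded per well | medium = 15% FBS in IMEM | times = overnight cell rest, 72 h compound treatment at 37 °C | measured by = CellTiter-Glo luminescence measuring cellular ATP | read-out = viability percentage against median untreated-cell control | benchmarks = cell-only wells, no compound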
E coli WT exp – growth inhibitors of wild-type E. coli, primary screen, strain BW25113, expanded library, OD600; hit rate 0.15% among 98,000; growth inhibition, % at 100 µM; OD600 absorbance;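 active means growth inhibition above about 50% at one test dose, limit read from the data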;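 further: growth measured after 20 h incubation at 37 °C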
tolC growth inh – growth inhibitors of E. coli tolC mutant, primary screen, strain BW25113 ΔtolC::kan, 384-well | growth inhibition, % at 10 µM (by protocol) | OD615 | AID 573, 2007 | hit rate 2.2% among 65,000;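 active means growth inhibition at or above a cutoff equal to the mean over every tested compound plus 3 SD, cut at about 60% in these data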;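 further: growth measured after 20 h incubation at 37 °C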
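Test system: E. coli BW25113 ΔtolC::kan bacteria; incubation: 37 °C, 20 h exposure; medium: LB broth supplemented with 50 µg/mL kanamycin; read-out basis: percent growth inhibition; signal: A615 absorbance measurement; compound: 10 µM final, single dose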
Jurkat viability – cytotoxicity toward Jurkat T cells, primary screen, cytotoxicity control, cell-based, Jurkat E6.1, 60K MLSMR library | Jurkat E6.1 viability, ATP luminescence, 48 h | inhibition, % at 4 µM | hit rate 1.2% among 56,000 | AID 463, 2006;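 active means inhibition above the mean inhibition of all tested compounds plus 3 SD, cut at about 28% in these data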
HUVEC inhibit – inhibitors of HUVEC proliferation, primary screen, cell-based, 384-well; CellTiter-Glo luminescence, 72 h; stronger effect = lower value; viability, % at 10 µM (by protocol); hit rate 1.1% among 86,000;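 active means viability at or below 30%; inactive means viability above 30%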
Of the large screens only hits and unclear results are named; the others gave an inactive call.

O=c1ccc(Cc2ccccn2)n[nH]1	none (no result: tolC growth inh, Jurkat viability)
CCCc1cc(C(=O)Cc2nc3ccccc3s2)c(O)cc1O	none (no result: tolC growth inh, Jurkat viability)
CCOC(=O)c1cc2c(=O)n3cccc(C)c3nc2n(CCc2ccccc2)c1=N	none (no result: H69AR growth 86K, Fibroblast inh, E coli WT exp, Jurkat viability, HUVEC inhibit)
CC1CCc2c(sc3ncnc(N4CCN(S(=O)(=O)c5cccc6nonc56)CC4)c23)C1 (configuration not stated)	none (no result: E coli WT exp, tolC growth inh, Jurkat viability)
Cc1cc(C)n(-c2nc(NCC(C)O)c3c4c(sc3n2)CCCC4)n1 (configuration not stated)	tolC growth inh 94
COc1ccc(NC(=O)c2cnc(C)cn2)c2ncccc12	H69AR growth 86K 2.8, Fibroblast inh 49.4, Jurkat viability 62.2, HUVEC inhibit 26.9
O=C(Cc1ccccc1)N1CCCC1c1ccccc1 (configuration not stated)	none
COc1ccc(NC(=O)CSc2nc3c(c(=O)n2-c2ccc(C)cc2)SCC3)c(OC)c1	none (no result: E coli WT exp, Jurkat viability)
Cc1c(C(=O)N2CCN(S(C)(=O)=O)CC2)oc2ccccc12	none
Cc1ccccc1NC(=O)C1CCN(c2cc(-c3ccccc3)nc3ncnn23)CC1	H69AR growth 86K 37 (no result: E coli WT exp, tolC growth inh, Jurkat viability)
COc1ccc(-c2cc(-c3cccs3)c(C#N)c(SCC(=O)NCc3ccccc3)n2)cc1	H69AR growth 86K 35 (no result: tolC growth inh, Jurkat viability)
COc1cccc2sc(Nc3nnc(-c4cccs4)o3)nc12	H69AR growth 86K 23, Fibroblast inh 41, Jurkat viability 47, HUVEC inhibit 2.8
O=C(N/N=C/C=C/c1ccccc1)C1CC1c1ccccc1 (configuration not stated)	H69AR growth 86K 26 (no result: E coli WT exp, tolC growth inh, Jurkat viability)
Cc1cc(C)nc(N(C#N)Cc2ccccc2)n1	none
N=c1n(CCO)c2ccccc2n1CCOc1ccc(Cl)cc1Cl	H69AR growth 86K 20, HUVEC inhibit 2.1
Cc1cc(C)n2nc(SCC(=O)Nc3c(C)n(C)n(-c4ccccc4)c3=O)nc2n1	none (no result: tolC growth inh, Jurkat viability)
CCCc1c(OCCCCc2nn[nH]n2)ccc(C(C)=O)c1O	none (no result: E coli WT exp, Jurkat viability)
CC(=O)N(C(C)=O)c1ncc2c([nH]c3ccccc32)c1C#N	H69AR growth 86K 37.4
CN1Cc2cc(C(=O)c3cc(Cl)cc(CSc4ncccn4)c3O)cnc2NC1=O	H69AR growth 86K 25, Jurkat viability 98
COc1ccc(S(=O)(=O)Nc2cc3c(C(C)=O)c(C)oc3c3ccccc23)cc1	H69AR growth 86K 25 (no result: tolC growth inh, Jurkat viability)
COc1cc2c(=O)n(Cc3ccccc3)c(=O)n(CC(=O)NCCc3ccccc3)c2cc1OC	H69AR growth 86K 33.4 (no result: tolC growth inh, Jurkat viability)
CCOC(=O)C1=C(C)NC(C)=C(C(=O)OCC)C1c1sccc1C	none (no result: H69AR growth 86K, Fibroblast inh, tolC growth inh, Jurkat viability, HUVEC inhibit)
Cc1ccc(C(=O)c2ccc([N+](=O)[O-])cc2)cc1	none (no result: tolC growth inh, Jurkat viability)
O=c1c2c(nc3nc(SCc4ccccc4)[nH]n13)CCC2	none
O=C(C[n+]1cccc(NC(=O)c2ccccc2)c1)c1ccc(NC(=O)c2ccccc2)cc1	E coli WT exp 62.0 (no result: H69AR growth 86K, Fibroblast inh, tolC growth inh, Jurkat viability, HUVEC inhibit)
N#CC1=C(N)Oc2c(ccc3cccnc23)C1c1cccnc1 (configuration not stated)	none (no result: H69AR growth 86K, Fibroblast inh, Jurkat viability, HUVEC inhibit)
Cc1cc(NC(=O)CCS(=O)(=O)c2nc(-c3ccccc3)cc(C(F)(F)F)n2)no1	H69AR growth 86K 0.7, Fibroblast inh 5.6, Jurkat viability 32.7, HUVEC inhibit 24.0 (no result: E coli WT exp)
COC(=O)COc1ccc(S(=O)(=O)NCCC2=CCCCC2)cc1Cl	HUVEC inhibit 10.2 (no result: tolC growth inh, Jurkat viability)
Cc1ccc2[nH]c(=O)c(CN(Cc3ccco3)S(=O)(=O)c3c(C)ccc4nsnc34)cc2c1	none
COc1ccc(-c2[nH]ncc2-c2ccc(Cl)cc2)c(O)c1	H69AR growth 86K 14.3, tolC growth inh 97.5
COc1cccc(C2=NOC(C(=O)NCc3ccco3)C2)c1 (configuration not stated)	H69AR growth 86K 36
CC(OC(=O)c1snc(C(=O)NC2CCCCC2)c1N)C(=O)NC1CCCCC1 (configuration not stated)	H69AR growth 86K 22.6 (no result: E coli WT exp, tolC growth inh, Jurkat viability)
Cc1cc(C)n(-c2nc(NCCCO)c3c4c(sc3n2)CCCC4)n1	H69AR growth 86K 4.9, HUVEC inhibit 17
CCCOc1nc2c(c(=O)n(C)c(=O)n2C)n1Cc1cccc2ccccc12	tolC growth inh 65 (no result: Jurkat viability)
OC(CN1CCOCC1)CN(c1ccccc1)c1ccccc1 (configuration not stated)	none
Cc1ccccc1NCC(=O)N/N=C/C(Br)=C/c1ccccc1	H69AR growth 86K 11 (no result: tolC growth inh, Jurkat viability)
